Experimental data pooled from the literature.
In brackets after ≈: the same amount, converted by molar mass.
Organism: Candida albicans

| Structure (SMILES) | read-out | technique | strain | concentration | time | measurement | value |
| --- | --- | --- | --- | --- | --- | --- | --- |
| CC(=O)N1CCN(c2ccc(OCC3COC(Cn4ccnc4)(c4ccc(Cl)cc4Cl)O3)cc2)CC1 (stereo not shown) | microbial growth | well diffusion | MTCC227 | 1000 µg/mL | 18 h | inhibition zone | 24 mm |
| Cc1ccc(N=Nc2c(N)nn3c(-c4ccc(C)cc4)cc(-c4ccc(OCc5ccccc5)cc4)nc23)cc1 | microbial killing | broth dilution | ATCC10231 |  |  | MFC | 125 µg/mL (≈ 238 µM) |
| N#CC(=C1C=CC(=NOC(=O)OCc2ccccc2)C=C1)c1ccccc1 | microbial killing | broth dilution | ATCC10231 |  | 48 h | MFC | 256 µg/mL (≈ 718 µM) |
| C[C@@H]1[C@H](O)[C@@H](C)/C=C/C=C/C=C/C=C/C=C/C=C/C=C/[C@H](O[C@@H]2O[C@H](C)[C@@H](O)[C@H](N)[C@@H]2O)C[C@@H]2O[C@](O)(C[C@@H](O)C[C@@H](O)[C@H](O)CC[C@@H](O)C[C@@H](O)CC(=O)O[C@H]1C)C[C@H](O)[C@H]2C(=O)O | microbial growth | broth dilution | SP3931 |  | 48 h | MIC | < 0.25 µM |
| Nc1nn2c(-c3ccco3)cc(-c3ccc(OCc4ccccc4)cc3)nc2c1N=Nc1ccc(F)cc1 | microbial killing | broth dilution | ATCC10231 |  |  | MFC | 500 µg/mL (≈ 991 µM) |
| CC(=O)ON=C1C=CC(=C(C#N)c2ccccc2)C=C1 | microbial killing | broth dilution | ATCC10231 |  | 48 h | MFC | 4 µg/mL (≈ 15.1 µM) |
| Nc1nn2c(-c3ccc(Cl)cc3Cl)cc(-c3ccc(OCc4ccccc4)cc3)nc2c1N=Nc1ccc(F)cc1 | microbial killing | broth dilution | ATCC10231 |  |  | MFC | 125 µg/mL (≈ 214 µM) |
| COc1ccc(C=NNC(=O)CSc2nc3c(C)cccc3c(=O)n2-c2ccccc2)cc1OS(C)(=O)=O | microbial growth | well diffusion |  | 20 µg/mL |  | inhibition zone | 4 mm |
| COc1ccc(N=Nc2c(N)nn3c(-c4ccc(C)cc4)cc(-c4ccc(OCc5ccccc5)cc4)nc23)cc1 | microbial killing | broth dilution | ATCC10231 |  |  | MFC | 125 µg/mL (≈ 231 µM) |
| CCS(=O)(=O)Oc1ccc(C=NNC(=O)CSc2nc3c(C)cccc3c(=O)n2-c2ccccc2)cc1 | microbial growth | well diffusion |  | 20 µg/mL |  | inhibition zone | 3 mm |
| COc1ccc(N=Nc2c(N)nn3c(-c4ccc(Cl)cc4Cl)cc(-c4ccc(OCc5ccccc5)cc4)nc23)cc1 | microbial killing | broth dilution | ATCC10231 |  |  | MFC | 250 µg/mL (≈ 420 µM) |
| Nc1ccc(S(=O)(=O)Nc2ncccn2)cc1 | microbial growth | well diffusion |  | 20 µg/mL |  | inhibition zone | 3 mm |
| C#CCON=C1C=CC(=C(C#N)c2ccccc2)C=C1 | microbial killing | broth dilution | ATCC10231 |  | 48 h | MFC | 32 µg/mL (≈ 123 µM) |
| CCS(=O)(=O)Oc1ccc(C=NNC(=O)CSc2nc3ccc(Cl)cc3c(=O)n2-c2ccccc2)cc1OC | microbial growth | well diffusion |  | 20 µg/mL |  | inhibition zone | 2 mm |
| CC(=O)N1CCN(c2ccc(OCC3COC(Cn4ccnc4)(c4ccc(Cl)cc4Cl)O3)cc2)CC1 (stereo not shown) | microbial growth | broth dilution | SP3931 |  | 48 h | MIC | 2 µM (≈ 1.06 µg/mL) |
| CCS(=O)(=O)Oc1ccc(C=NNC(=O)CSc2nc3ccc(Cl)cc3c(=O)n2-c2ccccc2)cc1 | microbial growth | well diffusion |  | 20 µg/mL |  | inhibition zone | 3 mm |
| OC(Cn1cncn1)(Cn1cncn1)c1ccc(F)cc1F | microbial growth | broth dilution | 56452 |  | 48 h | MIC | 1 µM (≈ 0.306 µg/mL) |
| N#CC(=C1C=CC(=NOC(=O)c2ccccc2)C=C1)c1ccccc1 | microbial killing | broth dilution | ATCC10231 |  | 48 h | MFC | 256 µg/mL (≈ 784 µM) |
| Cc1cccc2c(=O)n(-c3ccccc3)c(SCC(=O)NN=Cc3ccc(OS(C)(=O)=O)cc3)nc12 | microbial growth | well diffusion |  | 20 µg/mL |  | inhibition zone | 4 mm |
